Test results from ChEMBL document CHEMBL4229461 (Bioorg Med Chem, 2018).
Calls of active or inactive are those of the source. The calls are words filed in the database; no cut-off is given here.

Tests used:
[1] = target: T1, Amyloid-beta precursor protein (Homo sapiens, UniProt P05067); test: Disruption of recombinant human amyloid beta (1 to 40) fibrils at 10 uM after 24 hrs by ThT fluorescence assay relative to control
How it was run: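 Aβ1-40 fibrils (10 μM in 150 mM MOPS, pH 6.9) incubated 24 h at 37 °C with compound at 10 μM. ThT added to 20 μM, 1 h at 37 °C in the dark, excitation 440 nm, emission 485 nm. Intensity normalized to fibrils alone. Triplicate, mean ± SD. Intrinsic compound fluorescence measured without peptide.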

[2] = target: T1, Amyloid-beta precursor protein; test: Disruption of recombinant human amyloid beta (1 to 40) fibrils after 24 hrs by ThT fluorescence assay
HT-22 [3] = test: Cytoprotection against glutamate-induced apoptosis in mouse HT22 cells assessed as decrease in Bax/Bcl2 ratio at 1 uM after 24 hrs by RT-PCR method; format: functional, cell-based
How it was run: (§1)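 HT-22 mouse hippocampal cells grown in high-glucose DMEM with 10% heat-inactivated FBS at 37 °C, 5% CO2. Compound (1 μM; DMSO stock, final DMSO 0.025%) added together with 2 mM glutamate for 24 h. Transcripts measured by qRT-PCR. iNOS or Bax/Bcl-2 ratio reported as fold change vs untreated control (set at 1) by the ΔΔCt method.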

HT-22 [4] = test: Cytoprotection against glutamate-induced oxidative stress in mouse HT22 cells assessed as decrease in iNOS mRNA level at 1 uM after 24 hrs by RT-PCR method; format: functional, cell-based; how it was run: as §1
HT-22 [5] = test: Cytoprotection against glutamate-induced excitotoxicity in mouse HT22 cells assessed as increase in cell viability at 1 uM after 24 hrs by optical microscopic assay; format: functional, cell-based
How it was run: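 Cells co-treated 24 h with 2 mM glutamate plus compound at 1 μM. Viable cells judged from optical microscope images.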

HT-22 [6] = test: Cytoprotection against glutamate-induced excitotoxicity in mouse HT22 cells assessed as decrease in glutamate-induced cell cycle arrest at sub-G1 phase at 1 uM after 24 hrs by propidium iodide staining based flow cytometry; format: functional
How it was run: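 HT-22 cells (1.5 × 10^5 per well) co-treated 24 h with 2 mM glutamate plus compound at 1 μM, final DMSO 0.025%. Pelleted, PBS-washed, stained 30 min in PI solution (50 μg/mL PI, Triton, Na citrate). DNA content read by flow cytometry and the SubG1 fraction scored. Mean of three independent experiments ± SD.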

HT-22 [7] = test: Cytoprotection against glutamate-induced excitotoxicity in mouse HT22 cells assessed as increase in cell proliferation at 1 uM after 24 hrs by MTT assay; format: functional, cell-based
How it was run: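 HT-22 cells (5 × 10^3 per well) co-treated 24 h at 37 °C with 2 mM glutamate plus compound at 1 μM, final DMSO 0.025%. MTT added to 0.5 mg/mL final for 2 h, formazan dissolved in acidified isopropanol/NP40, A570 read. Proliferation relative to untreated control (100%). Mean of at least three independent experiments ± SD.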

[8] = target: T1, Amyloid-beta precursor protein; test: Disruption of recombinant human amyloid beta (1 to 40) fibrils after 2 hrs by ThT fluorescence assay
[9] = Cytotoxicity against mouse HT22 cells assessed as reduction in cell viability after 24 hrs by MTT assay; format: cell-based, HT-22
How it was run: (§2)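 HT-22 cells (5 × 10^3 per well) plated, then treated the next day for 24 h with compound in complete medium (1–25 μM range; 10 mM DMSO stock, final DMSO 0.025%; DMSO as negative control). MTT at 0.5 mg/mL final, 2 h, 37 °C; formazan solubilized, A570 read. Mean of at least three independent experiments ± SD.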

[10] = target: T1, Amyloid-beta precursor protein; test: Disruption of recombinant human amyloid beta (1 to 40) fibrils at 10 uM after 24 hrs by atomic force microscopic method
How it was run: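 10 μM Aβ1-40 fibrils plus 10 μM compound, incubated 24 h at 37 °C. Spread on fresh mica, adsorbed 5 min, water-washed, dried under nitrogen, imaged by AFM. No smoothing or noise reduction applied.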

HT-22 [11] = test: Cytotoxicity against mouse HT22 cells assessed as reduction in cell viability at 10 uM after 24 hrs by MTT assay; format: cell-based; details: ht-22, 24 h; how it was run: as §2
HT-22 [12] = test: Cytotoxicity against mouse HT22 cells assessed as reduction in cell viability at 5 uM after 24 hrs by MTT assay; format: cell-based; details: ht-22, 24 h; how it was run: as §2

T1 sequence (P05067 whole entry): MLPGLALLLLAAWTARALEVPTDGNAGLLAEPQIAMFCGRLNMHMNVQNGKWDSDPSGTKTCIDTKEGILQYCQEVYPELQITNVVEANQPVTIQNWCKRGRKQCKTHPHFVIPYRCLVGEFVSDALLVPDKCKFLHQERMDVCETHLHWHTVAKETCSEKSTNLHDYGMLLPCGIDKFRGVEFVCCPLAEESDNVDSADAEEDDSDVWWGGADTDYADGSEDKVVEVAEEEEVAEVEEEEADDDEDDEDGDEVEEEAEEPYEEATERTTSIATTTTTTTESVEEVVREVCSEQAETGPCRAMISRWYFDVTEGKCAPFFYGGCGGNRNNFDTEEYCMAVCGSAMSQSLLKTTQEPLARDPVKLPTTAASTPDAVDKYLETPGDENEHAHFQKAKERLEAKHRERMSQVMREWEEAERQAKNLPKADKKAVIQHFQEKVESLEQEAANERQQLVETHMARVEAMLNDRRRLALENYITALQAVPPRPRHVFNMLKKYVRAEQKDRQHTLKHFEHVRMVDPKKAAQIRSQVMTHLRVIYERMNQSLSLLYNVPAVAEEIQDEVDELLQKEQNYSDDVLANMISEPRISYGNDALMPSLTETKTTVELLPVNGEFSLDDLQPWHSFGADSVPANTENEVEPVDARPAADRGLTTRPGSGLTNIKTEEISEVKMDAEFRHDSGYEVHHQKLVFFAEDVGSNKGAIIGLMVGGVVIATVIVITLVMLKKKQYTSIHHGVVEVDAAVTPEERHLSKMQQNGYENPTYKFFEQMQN

COc1cc(/C=C/c2cc(C)[nH]n2)ccc1O
Activity [1]: Active | DC50 ([2]; read-out: DC50): 38.8 µM

COc1cc(/C=C/C(=O)CC(=O)/C=C/c2ccc(O)c(OC)c2)ccc1O [CURCUMIN]
Activity (HT-22 [3]): Active | Activity (HT-22 [4]): Active | Activity (HT-22 [5]): Active | Activity (HT-22 [6]): Active | Activity [1]: > 75% | Activity (HT-22 [7]): Active | Activity [2]: Dose-dependent effect | Activity [8]: Dose-dependent effect | MNTC at 24 h [9]: 1000 nM | Activity [10]: Active | Activity (HT-22 [11]): Toxic

COc1cc(/C=C/C(=O)/C=C(O)/C=C/c2ccc(OC(C)=O)c(OC)c2)ccc1OC(C)=O
Activity (HT-22 [3]): Active | Activity (HT-22 [4]): Active | Activity (HT-22 [5]): Active | Activity (HT-22 [6]): Active | Activity (HT-22 [7]): Active | DC50 ([2]; read-out: DC50): 1.95 µM | DC50 [8]: 1 µM | MNTC at 24 h [9]: 1000 nM | Activity (HT-22 [12]): Toxic

COc1cc(/C=C/c2cc(/C=C/c3ccc(OC(C)=O)c(OC)c3)[nH]n2)ccc1OC(C)=O
Activity (HT-22 [3]): Active | Activity (HT-22 [4]): Active | Activity (HT-22 [5]): Active | Activity (HT-22 [6]): Active | Activity [1]: > 75% | Activity (HT-22 [7]): Active | DC50 ([2]; read-out: DC50): 0.31 µM | DC50 [8]: 0.65 µM | MNTC at 24 h [9]: 1000 nM | Activity (HT-22 [12]): Toxic

COc1cccc(/C=C/C(=O)/C=C(O)/C=C/c2cccc(OC)c2)c1
DC50 [2]: Not Active

COc1cc(/C=C/c2cc(/C=C/c3ccc(O)c(OC)c3)[nH]n2)ccc1O [CURCUMIN PYRAZOLE]
Activity [1]: > 75% | Activity [2]: Dose-dependent effect | DC50 ([2]; read-out: DC50): 1.47 µM | Activity [8]: Dose-dependent effect

C(=C\c1cc(/C=C/c2ccccc2)[nH]n1)/c1ccccc1
Activity [1]: Active | DC50 [2]: Not Active

O=C(/C=C/c1ccccc1)/C(CCCN1C(=O)c2ccccc2C1=O)=C(O)/C=C/c1ccccc1
Activity [1]: Active | DC50 [2]: Not Active

COc1cc(/C=C/C(=O)/C=C(/C)O)ccc1O
Activity [1]: Active | DC50 [2]: Not Active

O=C(/C=C(O)/C=C/c1ccccc1)/C=C/c1ccccc1
Activity [1]: Active | DC50 [2]: Not Active | Activity [10]: inactive

COc1cc(/C=C/C(=O)/C(CCCN2C(=O)c3ccccc3C2=O)=C(O)/C=C/c2ccc(O)c(OC)c2)ccc1O
Activity [1]: > 75% | DC50 ([2]; read-out: DC50): 1.16 µM
